In ChEMBL document CHEMBL4725480 (ACS Med Chem Lett, 2020):
Activity calls are given as the source filed them. The rule behind the calls is not given here.

Legend:
[1] = target: NAD-dependent protein deacylase sirtuin-6 (Homo sapiens) (UniProt Q8N6T7); test: Activation of His-tagged N-terminal truncated human SIRT6 (13 to 355 residues) expressed in Escherichia coli BL21 (DE3) codon+ cells assessed as increase in deacetylation activity using acetyl-H3K9 peptide as substrate incubated for 2 hrs in presence of NAD+ by mass spectrometric analysis relative to control; conditions: filed as activator
Sequence of NAD-dependent protein deacylase sirtuin-6 (Homo sapiens) (Q8N6T7 whole entry, the tested form may be a part): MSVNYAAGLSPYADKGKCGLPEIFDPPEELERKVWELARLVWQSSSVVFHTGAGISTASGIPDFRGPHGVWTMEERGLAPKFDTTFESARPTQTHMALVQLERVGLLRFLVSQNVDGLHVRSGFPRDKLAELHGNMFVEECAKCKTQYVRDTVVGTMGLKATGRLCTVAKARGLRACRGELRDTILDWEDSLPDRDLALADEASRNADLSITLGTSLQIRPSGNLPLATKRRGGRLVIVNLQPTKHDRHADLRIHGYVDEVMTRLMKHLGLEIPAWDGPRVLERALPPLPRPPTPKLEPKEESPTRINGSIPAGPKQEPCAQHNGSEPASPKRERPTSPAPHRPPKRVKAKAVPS

[2] = target: NAD-dependent protein deacylase sirtuin-6 (Homo sapiens) (UniProt Q8N6T7); test: Activation of N-terminal His-tagged human SIRT6 (1 to 355 residues) expressed in Escherichia coli M15(pREP4) assessed as increase in deacetylation activity using FdL1 substrate peptide incubated for 1 hr in presence of NAD+ by fluorescence assay; conditions: filed as activator
In short: (§1)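 Deacetylation assay with the fluorophore-labelled FdL substrate, run alongside a control for artificial effects from the compound interacting with the fluorophore; fluorescence read-out.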

[3] = target: NAD-dependent protein deacylase sirtuin-6 (Homo sapiens) (UniProt Q8N6T7); test: Activation of N-terminal His-tagged human SIRT6 (1 to 355 residues) expressed in Escherichia coli M15(pREP4) assessed as increase in deacetylation activity using acetyl-H3K9 peptide as substrate incubated for 2 hrs in presence of NAD+ by mass spectrometric analysis; conditions: filed as activator
In short: (§2)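 Deacetylation measured by mass spectrometry using an unlabelled acetylated peptide that represents the physiological histone H3 Lys9 site (H3K9ac); compound tested across a dose range.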

[4] = target: T1, NAD-dependent protein deacetylase sirtuin-1 (Homo sapiens, UniProt Q96EB6); test: Inhibition of N-terminal His-tagged human full length recombinant SIRT1 expressed in Escherichia coli at 250 to 1000 uM by fluorescence based analysis; conditions: dose 250-1000 µM
T1 sequence (Q96EB6 whole entry): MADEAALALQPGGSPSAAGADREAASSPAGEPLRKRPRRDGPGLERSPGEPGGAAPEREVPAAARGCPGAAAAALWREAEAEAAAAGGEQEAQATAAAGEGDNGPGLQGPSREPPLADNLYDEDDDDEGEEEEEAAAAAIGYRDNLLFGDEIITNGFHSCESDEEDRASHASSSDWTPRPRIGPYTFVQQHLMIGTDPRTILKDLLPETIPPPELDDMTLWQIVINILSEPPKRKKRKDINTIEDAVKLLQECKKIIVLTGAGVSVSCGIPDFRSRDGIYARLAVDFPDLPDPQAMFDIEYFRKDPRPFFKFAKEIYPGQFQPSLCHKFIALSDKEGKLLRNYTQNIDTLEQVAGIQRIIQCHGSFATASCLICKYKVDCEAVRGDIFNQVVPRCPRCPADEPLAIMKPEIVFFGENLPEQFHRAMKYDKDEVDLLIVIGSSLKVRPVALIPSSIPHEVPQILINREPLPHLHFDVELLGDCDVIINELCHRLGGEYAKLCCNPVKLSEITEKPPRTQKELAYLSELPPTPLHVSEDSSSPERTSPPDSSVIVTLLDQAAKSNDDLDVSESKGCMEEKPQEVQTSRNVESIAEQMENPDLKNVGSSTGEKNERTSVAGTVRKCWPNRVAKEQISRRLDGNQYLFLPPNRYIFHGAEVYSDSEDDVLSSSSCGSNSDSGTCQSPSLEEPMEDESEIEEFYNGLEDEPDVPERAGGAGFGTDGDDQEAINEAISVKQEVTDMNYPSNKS

[5] = target: NAD-dependent protein deacylase sirtuin-6 (Homo sapiens) (UniProt Q8N6T7); test: Activation of N-terminal His-tagged human SIRT6 (1 to 355 residues) expressed in Escherichia coli M15(pREP4) assessed as increase in substrate deacetylation activity using FdL1 substrate peptide at 250 to 1000 uM incubated for 1 hr in presence of NAD+ by fluorescence assay; conditions: filed as activator, dose microM 250-1000, time 1.0 hrs; in short: as §1
[6] = target: T2, NAD-dependent protein deacetylase sirtuin-2 (Homo sapiens, UniProt Q8IXJ6); test: Inhibition of N-terminal His-tagged human recombinant SIRT2 (55 to 356 residues) expressed in Escherichia coli Rossetta2 cells assessed as decrease in substrate deacetylation activity using QPK(acetyl-K) as substrate at 250 to 1000 uM incubated for 30 mins by fluorescence based analysis; conditions: 0.5 h, dose 250-1000 µM
T2 sequence (Q8IXJ6 whole entry): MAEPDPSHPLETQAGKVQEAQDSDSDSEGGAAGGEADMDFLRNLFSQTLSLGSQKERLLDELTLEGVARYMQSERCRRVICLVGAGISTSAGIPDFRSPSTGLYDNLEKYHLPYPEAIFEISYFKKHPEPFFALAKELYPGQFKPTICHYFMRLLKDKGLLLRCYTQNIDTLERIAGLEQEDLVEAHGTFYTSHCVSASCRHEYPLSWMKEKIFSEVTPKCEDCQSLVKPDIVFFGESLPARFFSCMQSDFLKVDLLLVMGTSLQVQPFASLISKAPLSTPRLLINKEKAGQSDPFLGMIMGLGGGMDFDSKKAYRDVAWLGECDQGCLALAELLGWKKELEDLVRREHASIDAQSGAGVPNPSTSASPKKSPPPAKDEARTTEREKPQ

[7] = target: NAD-dependent protein deacylase sirtuin-6 (Homo sapiens) (UniProt Q8N6T7); test: Activation of N-terminal His-tagged human SIRT6 (1 to 355 residues) expressed in Escherichia coli M15(pREP4) assessed as increase in deacetylation activity using acetyl-H3K9 peptide as substrate incubated for 2 hrs in presence of NAD+ by mass spectrometric analysis relative to control; in short: as §2
[8] = target: T3, NAD-dependent protein deacetylase sirtuin-3, mitochondrial (Homo sapiens, UniProt Q9NTG7); test: Inhibition of N-terminal His-tagged human recombinant SIRT3 (118 to 399 residues) expressed in Escherichia coli assessed as decrease in substrate deacetylation using QPK(acetyl-K) as substrate at 250 to 1000 uM incubated for 30 mins by fluorescence based analysis; conditions: 0.5 h, dose 250-1000 µM
T3 sequence (Q9NTG7 whole entry): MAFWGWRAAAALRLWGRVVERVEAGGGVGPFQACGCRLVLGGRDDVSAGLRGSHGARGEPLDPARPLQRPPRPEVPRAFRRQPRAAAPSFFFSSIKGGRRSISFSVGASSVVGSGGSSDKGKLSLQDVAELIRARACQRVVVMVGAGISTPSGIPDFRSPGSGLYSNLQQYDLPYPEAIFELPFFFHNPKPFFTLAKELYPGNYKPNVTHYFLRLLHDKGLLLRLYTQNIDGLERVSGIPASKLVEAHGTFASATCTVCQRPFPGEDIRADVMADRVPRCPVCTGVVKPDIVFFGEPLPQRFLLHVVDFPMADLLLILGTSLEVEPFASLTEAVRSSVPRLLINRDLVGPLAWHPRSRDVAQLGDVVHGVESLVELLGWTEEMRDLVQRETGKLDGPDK

CC(C)n1c(/C=C/C(O)CC(O)CC(=O)O)c(-c2ccc(F)cc2)c2ccccc21 (stereo not drawn) [FLUVASTATIN]
fold change (FC) [1]: 4 | Activity [2]: Active | Activity [3]: Dose-dependent effect | inhibition (INH) [4]: Active | Activity [5]: Active | inhibition (INH) [6]: Active | fold change (FC) [7]: > 3 | inhibition (INH) [8]: Active
